Test results as given in ChEMBL document CHEMBL1153199, “Fluconazole analogues containing 2H-1,4-benzothiazin-3(4H)-one or 2H-1,4-benzoxazin-3(4H)-one moieties, a novel class of anti-Candida agents” (2010).
≈ marks a conversion by molar mass, not a printed value. Calls of active or inactive are those of the source. No cut-off for these calls is given here.

Columns and labels:
Type in all cases: functional
Aspergillus niger = assay: Antifungal activity against Aspergillus niger ATCC 16404 after 48 hrs by broth microdilution method
Fusarium proliferatum = assay: Antifungal activity against Fusarium proliferatum ATCC 10052 after 48 hrs by broth microdilution method
Candida albicans [1] = assay: Antifungal activity against Candida albicans ATCC 24433 after 48 hrs by broth microdilution method
Summary of the method: (§1)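 Broth microdilution run per CLSI M27-A2 in RPMI 1640 buffered to pH 7.0 with MOPS. Fluconazole and amphotericin B served as reference drugs. Endpoints were read after 48 h, visually or by spectrophotometer where needed. MIC was taken as the concentration giving 50% inhibition relative to the positive control.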

Candida tropicalis = assay: Antifungal activity against Candida tropicalis ATCC 750 after 48 hrs by broth microdilution method; settings: ATCC 750, 48 h; summary of the method: as §1
Candida albicans [2] = assay: Antifungal activity against Candida albicans ATCC 10231 after 48 hrs by broth microdilution method; settings: ATCC 10231, 48 h; summary of the method: as §1
Nakaseomyces glabratus = assay: Antifungal activity against Candida glabrata ATCC 90030 after 48 hrs by broth microdilution method; settings: ATCC 90030, 48 h; summary of the method: as §1
Candida albicans [3] = assay: Antifungal activity against Candida albicans ATCC 2091 after 48 hrs by broth microdilution method; settings: ATCC 2091, 48 h; summary of the method: as §1
Pichia kudriavzevii = assay: Antifungal activity against Candida krusei ATCC 6258 after 48 hrs by broth microdilution method; settings: ATCC 6258, 48 h
Summary of the method: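 Broth microdilution MIC per CLSI M27-A2 in RPMI 1640 buffered to pH 7.0 with MOPS. End points were read at 48 h, visually or by spectrophotometer where needed. For fluconazole and the synthetic compounds, MIC was the concentration giving 50% inhibition relative to the positive control. Fluconazole and amphotericin B served as positive controls.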

Candida albicans [4] = assay: Antifungal activity against Candida albicans ATCC 90028 after 48 hrs by broth microdilution method; settings: ATCC 90028, 48 h; summary of the method: as §1

Row | Structure (SMILES) | MIC (Aspergillus niger) | MIC (Fusarium proliferatum) | MIC (Candida albicans [1]; ATCC 24433, 48 h) | MIC (Candida tropicalis) | MIC (Candida albicans [2]) | MIC (Nakaseomyces glabratus) | MIC (Candida albicans [3]) | MIC (Pichia kudriavzevii) | MIC (Candida albicans [4]) | MIC (Aspergillus niger; ATCC 16404, 48 h) | MIC (Fusarium proliferatum; ATCC 10052, 48 h) | MIC (Candida albicans [1])
1 | O=C1COc2ccc(Cl)cc2N1CC(O)(Cn1cncn1)c1ccc(Br)cc1 (stereo not drawn) | inactive | inactive | 4 µg/mL (≈ 8.63 µM) |  |  |  |  |  |  |  |  | 
2 | O=C1COc2ccc(Br)cc2N1CC(O)(Cn1cncn1)c1ccc(F)cc1F (stereo not drawn) | inactive | inactive | 16 µg/mL (≈ 34.4 µM) |  |  |  |  |  |  |  |  | 
3 | O=C1COc2ccc(Cl)cc2N1CC(O)(Cn1cncn1)c1ccc(F)cc1F (stereo not drawn) | inactive | inactive | 8 µg/mL (≈ 19 µM) |  |  |  |  |  |  |  |  | 
4 | O=C1CSc2cc(Br)ccc2N1CC(O)(Cn1cncn1)c1ccc(F)cc1F (stereo not drawn) | inactive | inactive | 1 µg/mL (≈ 2.08 µM) |  |  |  |  |  |  |  |  | 
5 | O=C1CSc2cc(Cl)ccc2N1CC(O)(Cn1cncn1)c1ccc(F)cc1F (stereo not drawn) | inactive | inactive | 1 µg/mL (≈ 2.29 µM) |  |  |  |  |  |  |  |  | 
6 | O=C1CSc2cc(Cl)ccc2N1CC(O)(Cn1cncn1)c1ccc(F)cc1 (stereo not drawn) | inactive | inactive | 2 µg/mL (≈ 4.77 µM) |  |  |  |  |  |  |  |  | 
7 | O=C1CSc2ccccc2N1CC(O)(Cn1cncn1)c1ccc(F)cc1F (stereo not drawn) | inactive | inactive | 0.03 µg/mL (≈ 0.0745 µM) | 0.5 µg/mL (≈ 1.24 µM) | 0.12 µg/mL (≈ 0.298 µM) | 0.06 µg/mL (≈ 0.149 µM) | 0.12 µg/mL (≈ 0.298 µM) | 4 µg/mL (≈ 9.94 µM) | 0.03 µg/mL (≈ 0.0745 µM) |  |  | 
8 | Cc1ccc2c(c1)SCC(=O)N2CC(O)(Cn1cncn1)c1ccc(F)cc1F (stereo not drawn) | inactive | inactive | 2 µg/mL (≈ 4.8 µM) |  |  |  |  |  |  |  |  | 
9 | C[C@@H]1[C@H](O)[C@@H](C)/C=C/C=C/C=C/C=C/C=C/C=C/C=C/[C@H](O[C@@H]2O[C@H](C)[C@@H](O)[C@H](N)[C@@H]2O)C[C@@H]2O[C@](O)(C[C@@H](O)C[C@@H](O)[C@H](O)CC[C@@H](O)C[C@@H](O)CC(=O)O[C@H]1C)C[C@H](O)[C@H]2C(=O)O [AMPHOTERICIN B] |  |  | 0.25 µg/mL (≈ 0.271 µM) | 0.5 µg/mL (≈ 0.541 µM) | 0.5 µg/mL (≈ 0.541 µM) | 0.25 µg/mL (≈ 0.271 µM) | 0.5 µg/mL (≈ 0.541 µM) | 0.5 µg/mL (≈ 0.541 µM) | 0.5 µg/mL (≈ 0.541 µM) | 1 µg/mL (≈ 1.08 µM) | 2 µg/mL (≈ 2.16 µM) | 
10 | COc1ccc2c(c1)SCC(=O)N2CC(O)(Cn1cncn1)c1ccc(Br)cc1 (stereo not drawn) | inactive | inactive | 2 µg/mL (≈ 4.21 µM) |  |  |  |  |  |  |  |  | 
11 | OC(Cn1cncn1)(Cn1cncn1)c1ccc(F)cc1F [FLUCONAZOLE] |  |  | 0.25 µg/mL (≈ 0.816 µM) | 2 µg/mL (≈ 6.53 µM) | 1 µg/mL (≈ 3.27 µM) | 4 µg/mL (≈ 13.1 µM) | 0.5 µg/mL (≈ 1.63 µM) | 64 µg/mL (≈ 209 µM) | 0.5 µg/mL (≈ 1.63 µM) | 128 µg/mL (≈ 418 µM) | > 128 µg/mL | 
12 | COc1ccc2c(c1)SCC(=O)N2CC(O)(Cn1cncn1)c1ccc(F)cc1 (stereo not drawn) | inactive | inactive | 8 µg/mL (≈ 19.3 µM) |  |  |  |  |  |  |  |  | 
13 | O=C1COc2ccc([N+](=O)[O-])cc2N1CC(O)(Cn1cncn1)c1ccc(F)cc1F (stereo not drawn) | inactive | inactive | 32 µg/mL (≈ 74.2 µM) |  |  |  |  |  |  |  |  | 
14 | COc1ccc2c(c1)SCC(=O)N2CC(O)(Cn1cncn1)c1ccc(F)cc1F (stereo not drawn) | inactive | inactive | 4 µg/mL (≈ 9.25 µM) |  |  |  |  |  |  |  |  | 
15 | CC(=O)c1ccc2c(c1)N(CC(O)(Cn1cncn1)c1ccc(Br)cc1)C(=O)CO2 (stereo not drawn) | inactive | inactive | 32 µg/mL (≈ 67.9 µM) |  |  |  |  |  |  |  |  | 
16 | O=C1COc2ccccc2N1CC(O)(Cn1cncn1)c1ccc(F)cc1F (stereo not drawn) | inactive | inactive | 0.5 µg/mL (≈ 1.29 µM) | 2 µg/mL (≈ 5.18 µM) | 0.5 µg/mL (≈ 1.29 µM) | 0.25 µg/mL (≈ 0.647 µM) | 0.25 µg/mL (≈ 0.647 µM) | 16 µg/mL (≈ 41.4 µM) | 0.12 µg/mL (≈ 0.311 µM) |  |  | 
17 | CC(=O)c1ccc2c(c1)N(CC(O)(Cn1cncn1)c1ccc(F)cc1F)C(=O)CO2 (stereo not drawn) | inactive | inactive |  |  |  |  |  |  |  |  |  | inactive
18 | O=C1COc2ccc(Cl)cc2N1CC(O)(Cn1cncn1)c1ccc(F)cc1 (stereo not drawn) | inactive | inactive | 16 µg/mL (≈ 39.7 µM) |  |  |  |  |  |  |  |  | 
